“And” between values parts separate entries of the source, which are not always exact repeats. Identical values can stand only once.
What was measured:
[1] = species on record: Rattus norvegicus; experiment: Inhibition of production of ketones in rat liver homogenates; assay type: functional
In short: (§1)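 Fatty acid oxidation was read as the fall in ketone production, tested in rat liver homogenates and in hepatocytes isolated from 18 h fasted rats. IC50 ± SE was taken from concentration-response data. Where no reasonable dose response was seen, the highest dose tested is given instead.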

[2] = species on record: Rattus norvegicus; experiment: Inhibition of production of ketones in rat liver hepatocytes from 18 hr fasted rats; assay type: functional; settings: Hepatocyte; in short: as §1
[3] = biological target: T1, Carnitine O-palmitoyltransferase 1, liver isoform (Rattus norvegicus, UniProt P32198); experiment: In vitro inhibition of carnitine palmitoyltransferase I with respect to palmitoyl CoA in rat
T1 sequence (P32198 whole entry): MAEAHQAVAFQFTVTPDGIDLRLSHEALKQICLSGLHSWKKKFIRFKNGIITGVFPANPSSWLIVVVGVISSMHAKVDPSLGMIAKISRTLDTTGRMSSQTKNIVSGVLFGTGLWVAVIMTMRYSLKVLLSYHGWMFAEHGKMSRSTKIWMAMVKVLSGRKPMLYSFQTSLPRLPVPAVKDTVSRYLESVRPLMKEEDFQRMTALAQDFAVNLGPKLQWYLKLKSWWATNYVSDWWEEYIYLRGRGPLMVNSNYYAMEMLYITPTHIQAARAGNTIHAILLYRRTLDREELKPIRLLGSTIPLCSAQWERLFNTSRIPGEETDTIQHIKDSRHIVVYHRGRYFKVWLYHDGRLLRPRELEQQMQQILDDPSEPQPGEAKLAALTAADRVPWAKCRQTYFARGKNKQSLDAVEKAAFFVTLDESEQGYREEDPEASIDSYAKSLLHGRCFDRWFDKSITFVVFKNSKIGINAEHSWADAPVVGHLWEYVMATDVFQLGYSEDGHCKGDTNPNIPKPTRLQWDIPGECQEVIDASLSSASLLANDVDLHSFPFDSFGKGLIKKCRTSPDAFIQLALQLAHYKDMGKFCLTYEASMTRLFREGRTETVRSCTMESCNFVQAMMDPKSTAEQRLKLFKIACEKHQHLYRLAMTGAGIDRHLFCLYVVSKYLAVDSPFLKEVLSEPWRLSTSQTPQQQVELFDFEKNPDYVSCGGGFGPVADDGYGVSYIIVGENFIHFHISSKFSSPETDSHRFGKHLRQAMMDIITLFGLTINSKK

[4] = tested on: Rattus norvegicus; experiment: Blood glucose level in NIDDM rats after 11 days of treatment at a dose 21.9 […] Blood samples taken 6 hr post-dose in a 6 hr fasted state; assay type: functional
In short: (§2)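 NIDDM model: fat-fed, low-dose streptozotocin-treated rats. Oral gavage once daily for 11 days at 0 to 87.5 mg/kg/d. Blood sampled 6 h post-dose, with rats in a 6 h fasted state. Blood glucose reported in mg/dL as mean ± error. Significance tested against vehicle control (p<0.05, p<0.01).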

[5] = tested on: Rattus norvegicus; experiment: Blood glucose level in NIDDM rats after 11 days of treatment at a dose 32.9 mg/kg/d Blood samples taken 6 hr post-dose in a 6 hr fasted state; assay type: functional; in short: as §2
[6] = species on record: Rattus norvegicus; experiment: Blood glucose level in NIDDM rats after 11 days of treatment Blood samples taken 6 hr post-dose in a 6 hr fasted state.; assay type: functional; in short: as §2
[7] = tested on: Rattus norvegicus; experiment: Blood glucose level in NIDDM rats after 11 days of treatment at a dose 0 mg/kg/d Blood samples taken 6 hr post-dose in a 6 hr fasted state; assay type: functional; in short: as §2
[8] = tested on: Rattus norvegicus; experiment: Blood glucose level in NIDDM rats after 11 days of treatment at a dose 21.9 mg/kg/d Blood samples taken 6 hr post-dose in a 6 hr fasted state; assay type: functional; in short: as §2

SMILES	IC50 [1]	IC50 [2]	also measured
CCCCCCCCCCCCCCP(=O)([O-])CC(CC(=O)O)C[N+](C)(C)C (configuration not stated)	> 300 µM	> 300 µM	–
CCCCCCCCCCCCCCOP(=O)([O-])O[C@@H](CC(=O)O)C[N+](C)(C)C	> 300 µM	220 µM	–
CCCCCCCCCCCCCCOP(=O)([O-])O[C@H](CC(=O)O)C[N+](C)(C)C	28 µM	3.4 µM	Ki [3]: 3.6 µM; Glucose level [4]: 164 mg/dL; Glucose level [5]: 179 mg/dL and 93 mg/dL; Glucose level [6]: 197 mg/dL; Glucose level [7]: 197 mg/dL; Glucose level [8]: 164 mg/dL

The next lines start with results.

IC50 [1]	SMILES	IC50 [2]	also measured
1.3 µM	CCCCCCCCCCCCCCCC(=O)NC(CC(=O)[O-])C[N+](C)(C)C (configuration not stated)	1.2 µM	–
> 100 µM	CCCCCCCCCCCCCCCP(=O)([O-])O[C@@H](CC(=O)O)C[N+](C)(C)C	> 300 µM	–
> 100 µM	CCCCCCCCCCCCCCCP(=O)([O-])NC(CC(=O)O)C[N+](C)(C)C (configuration not stated)	> 300 µM	–
36 µM	CCCCCCCCCCCCCCCP(=O)([O-])O[C@H](CC(=O)O)C[N+](C)(C)C	3 µM	–
24 µM	CCCCCCCCCCCCCCOP(=O)([O-])N[C@H](CC(=O)O)C[N+](C)(C)C	46 µM	–

From ChEMBL document CHEMBL1128532, “Antidiabetic agents: a new class of reversible carnitine palmitoyltransferase I inhibitors” (J Med Chem, 1995)
